The subject of data set [1] is HepG2. The data set is described as follows: Cytotoxicity against human HepG2 cells upto 100 uM by MTT assay. It counts as cell-based. (Formazan colour is commonly taken as a measure of viable cells.)
The subject of data set [2] is HepG2. The experiment in a line: Inhibition of oleic acid-induced lipid accumulation in human HepG2 cells at 10 uM by oil red O staining analysis. It counts as functional, cell-based. The essentials:
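HepG2 cells in DMEM with 10% FBS and penicillin/streptomycin, grown to 70–80% confluence, preloaded with 100 μM oleic acid for 12 h, then given compound at 10 μM in DMEM/100 μM oleic acid for another 6 h. Statin positive control and DMEM/oleic acid blank. Oil Red O staining read by spectrophotometry at 358 nm. n = 8, experiment repeated in triplicate, mean ± SEM.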

Data set [3] has as its system HepG2. The data set is described as follows: Inhibition of oleic acid-induced triglyceride level in human HepG2 cells at 10 uM. It is filed as functional, cell-based. An outline of the steps:
(§1)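 HepG2 cells at 70–80% confluence exposed to 100 μM oleic acid in DMEM for 12 h, then compound at 10 μM plus 100 μM oleic acid for 6 h. Statin positive control. Intracellular total cholesterol and triglyceride measured with commercial kits. n = 3, experiment repeated in triplicate, mean ± SEM.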

In data set [4] the test system is HepG2. The experiment in a line: Inhibition of oleic acid-induced total cholesterol level in human HepG2 cells at 10 uM. It counts as functional, cell-based. The essentials: as §1
Data set [5] has as its system HepG2. The experiment in a line: Decrease in acetyl-CoA carboxylase mRNA level in human HepG2 cells by RT-PCR analysis. It is filed as functional, cell-based.
Data set [6] deals with HepG2. The data set is described as follows: Decrease in fatty acid synthase mRNA level in human HepG2 cells by RT-PCR analysis. It is filed as functional, cell-based.
The test system of data set [7] is HepG2. The data set is described as follows: Decrease in SREBP-1c mRNA level in human HepG2 cells by RT-PCR analysis. It is filed as functional, cell-based.

Active and inactive are the calls of the source. No cut-off for these calls is given here.

With `CCC[C@H](O)[C@H](O)/C=C/c1cccc(OC)c1CO`, the Activity entry in the data set on HepG2 [1] is given as “Non-toxic”. Besides, the inhibition result with HepG2 [2] and in the data set with HepG2 [3] was “Active” throughout. The inhibition entry in the data set with HepG2 [4] is “inactive”.

Take `C/C=C/[C@H](O)[C@H](O)/C=C/c1cccc(OC)c1CO`: the Activity entry in the data set on HepG2 [1] was “Non-toxic”. The inhibition result with HepG2 [2] is “Active”. In addition, in the data set on HepG2 [3], the inhibition result is “inactive”.

Regarding `C=C(C)[C@H]1COc2c(C)cc(O)c(C(=O)c3c(O)ccc(CC=C(C)C)c3O)c2[C@@H]1O`, the inhibition entry in the data set with HepG2 [5], with HepG2 [6], in the data set on HepG2 [7], in the data set with HepG2 [2], in the data set on HepG2 [3] and with HepG2 [4] was “Active” each time. Besides, the Activity entry in the data set on HepG2 [1] is on record as “Non-toxic”.
